Tests used:
[1] = test system: Human immunodeficiency virus 1; assay: Antiviral activity against HIV1 NL4-3 expressing NanoLuc-sec infected in human MT4 cells assessed as reduction in viral replication measured after 3 days by bright Glo-luciferase reporter gene assay; format: functional, organism-based; details: Human immunodeficiency virus 1, NL4-3, MT4, 72 h
Summary of the method: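 MT-4 cells (1 × 10⁵ cells/mL) infected with 200 TCID50 HIV-1 NL4–3 Nanoluc-sec across a range of compound concentrations. Incubation ran 3 days at 37°C, 5% CO₂, over multiple replication rounds. Luminescence was read after Bright Glo addition. EC₅₀ is the concentration giving 50% lower luciferase RLU than virus-control wells.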

MT4 = assay: (§1) Cytotoxicity against human MT4 cells assessed as reduction in cell viability incubated for 3 days by XTT assay; format: cell-based; details: mt4, 72 h, time 3 day
Summary of the method: (§2)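 Uninfected MT-4 cells were cultured with various compound concentrations at 37°C, 5% CO₂ for three days, in parallel with the antiviral assay. XTT was added, and absorbance at 450 nm was read four hours later. CC₅₀ is the concentration giving 50% loss of cell viability.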

[2] = Selectivity index, ratio of CC50 for cytotoxicity against human MT4 cells to EC50 for antiviral activity against HIV1 infected in human MT4 cells; format: toxicity, cell-based; details: read-out: Ratio CC50/EC50
Summary of the method: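 SI is CC₅₀/EC₅₀. For EC₅₀, MT-4 cells (1 × 10⁵ cells/mL) were infected with 200 TCID50 HIV-1 NL4-3 Nanoluc-sec with graded compound concentrations, held 3 days at 37°C, 5% CO₂, and read by luminescence; EC₅₀ is 50% luciferase reduction versus virus control. For CC₅₀, uninfected MT-4 cells were run in parallel for 3 days with an XTT read-out at 450 nm.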

[3] = Binding affinity to HIV1 capsid protein hexamer assessed as dissociation constant by SPR analysis; design: species or system Human immunodeficiency virus 1
Summary of the method: (§3)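 SPR at 25 °C on amine-coupled GLH chips, with protein at 500 μg/ml in 10 mM sodium acetate pH 5.5. Running buffer was 20 mM sodium phosphate, 150 mM NaCl, 0.005% Tween 20, pH 7.4, plus 3% DMSO for compound dilutions. One-shot kinetics used 100 μL/min, 1 min association and 5 min dissociation. Responses were reference-subtracted, run three times, and KD taken from a one-site binding model.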

[4] = Binding affinity to HIV1 capsid protein monomer assessed as dissociation constant by SPR analysis; design: species or system Human immunodeficiency virus 1; summary of the method: as §3
[5] = as §1; format: cell-based; details: MT4 cells, time 3 day; summary of the method: as §2

SMILES	EC50 [1]	CC50 (MT4)	selectivity ratio [2]	Kd [3]	Kd [4]	CC50 at 72 h [5]
COc1ccc(N(C)C(=O)[C@H](Cc2ccccc2)NC(=O)c2cccc(S(=O)(=O)N3CCSCC3)c2)cc1	5.06 µM	> 9.33 µM	> 1.84	–	–	–
COc1ccc(N(C)C(=O)[C@H](Cc2ccccc2)NC(=O)c2cccc(NS(=O)(=O)c3ccc(OC(F)(F)F)cc3)c2)cc1	> 7.97 µM	> 7.97 µM	–	–	–	–
COc1ccc(N(C)C(=O)[C@H](Cc2ccccc2)NS(=O)(=O)CC(=O)Nc2ccc(C#N)cc2)cc1	8.09 µM	> 9.87 µM	> 1.22	–	–	–
COc1ccc(N(C)C(=O)[C@H](Cc2ccccc2)NC(=O)c2cccc(S(=O)(=O)Nc3ccc(C(F)(F)F)cc3)c2)cc1	> 8.17 µM	> 8.17 µM	–	–	–	–
COc1ccc(N(C)C(=O)[C@H](Cc2ccccc2)NC(=O)c2cccc(S(=O)(=O)N3CCc4cc([N+](=O)[O-])ccc43)c2)cc1	> 8.13 µM	> 8.13 µM	–	–	–	–
COc1ccc(N(C)C(=O)CS(=O)(=O)N[C@@H](Cc2ccccc2)C(=O)N(C)c2ccc(OC)cc2)cc1	5.14 µM	> 9.51 µM	> 1.85	4.82 µM	15.8 µM	–
COc1ccc(N(C)C(=O)[C@H](Cc2ccccc2)NC(=O)c2cccc(S(=O)(=O)Nc3cc(F)cc(F)c3)c2)cc1	> 8.63 µM	> 8.63 µM	–	–	–	–
COc1ccc(N(C)C(=O)[C@H](Cc2ccccc2)NC(=O)c2cccc(NS(=O)(=O)c3cc(F)cc(F)c3)c2)cc1	> 8.63 µM	> 8.63 µM	–	–	–	–
COc1ccc(N(C)C(=O)c2cccc(S(=O)(=O)N[C@@H](Cc3ccccc3)C(=O)N(C)c3ccc(OC)cc3)c2)cc1	> 8.51 µM	> 8.51 µM	–	–	–	–
COc1ccc(N(C)C(=O)[C@H](Cc2ccccc2)NC(=O)c2cccc(S(=O)(=O)N(C)c3ccc(OC)cc3)c2)cc1	5.27 µM	> 8.51 µM	> 1.61	–	–	–
COc1ccc(N(C)C(=O)[C@H](Cc2ccccc2)NS(=O)(=O)c2cccc(C(=O)Nc3ccc4ncsc4c3)c2)cc1	> 8.32 µM	> 8.32 µM	–	–	–	–
COc1ccc(N(C)C(=O)[C@H](Cc2ccccc2)NS(=O)(=O)CC(=O)N2CCc3cc(OC)ccc32)cc1	> 9.3 µM	> 9.3 µM	–	–	–	–
COc1ccc(N(C)C(=O)[C@H](Cc2ccccc2)NS(=O)(=O)CC(=O)N2CCc3cc([N+](=O)[O-])ccc32)cc1	> 9.09 µM	–	–	–	–	> 9.05 µM
COc1ccc(N(C)C(=O)[C@H](Cc2ccccc2)NC(=O)c2cccc(S(=O)(=O)N3CCc4cc(OC)ccc43)c2)cc1	> 8.34 µM	> 8.34 µM	–	–	–	–
COc1ccc(N(C)C(=O)[C@H](Cc2ccccc2)NS(=O)(=O)CC(=O)Nc2ccc3ncsc3c2)cc1	> 9.28 µM	> 9.28 µM	–	–	–	–
COc1ccc(N(C)C(=O)[C@H](Cc2ccccc2)NC(=O)C(=O)N2CCc3cc(OC)ccc32)cc1	> 10.3 µM	> 10.3 µM	–	–	–	–

SMILES	EC50 [1]	CC50 (MT4)	selectivity ratio [2]	Kd [3]	Kd [4]	CC50 at 72 h [5]
COc1ccc(N(C)C(=O)[C@H](Cc2ccccc2)NS(=O)(=O)c2cccc(C(=O)NC3CC3)c2)cc1	> 9.85 µM	> 9.85 µM	–	–	–	–
COc1ccc(N(C)C(=O)[C@H](Cc2ccccc2)NS(=O)(=O)CC(=O)Nc2cc(F)cc(F)c2)cc1	> 9.66 µM	> 9.66 µM	–	–	–	–
COc1ccc(N(C)C(=O)[C@H](Cc2ccccc2)NC(=O)c2cccc(NS(=O)(=O)c3ccc(F)cc3)c2)cc1	> 8.91 µM	> 8.91 µM	–	–	–	–
COc1ccc(N(C)C(=O)[C@H](Cc2ccccc2)NC(=O)c2cccc(S(=O)(=O)N3CCc4cc(N)ccc43)c2)cc1	2.57 µM	> 8.55 µM	> 3.33	4.21 µM	11.6 µM	–
COc1ccc(N(C)C(=O)[C@H](Cc2ccccc2)NC(=O)C(=O)Nc2ccc([N+](=O)[O-])cc2)cc1	> 10.5 µM	–	–	–	–	–
COc1ccc(N(C)C(=O)[C@H](Cc2ccccc2)NC(=O)C(=O)Nc2cc(F)cc(F)c2)cc1	> 8.81 µM	> 8.81 µM	–	–	–	–
COc1ccc(N(C)C(=O)[C@H](Cc2ccccc2)NS(=O)(=O)c2cccc(C(=O)N3CCc4ccncc43)c2)cc1	> 8.76 µM	–	–	–	–	> 8.76 µM
COc1ccc(N(C)C(=O)C(=O)N[C@@H](Cc2ccccc2)C(=O)N(C)c2ccc(OC)cc2)cc1	> 10.5 µM	> 10.5 µM	–	–	–	–
COc1ccc(N(C)C(=O)[C@H](Cc2ccccc2)NC(=O)c2cccc(S(=O)(=O)N(C)C)c2)cc1	8.68 µM	> 10.1 µM	> 1.12	–	–	–
COc1ccc(N(C)C(=O)[C@H](Cc2ccccc2)NC(=O)C(=O)N2CCc3cc([N+](=O)[O-])ccc32)cc1	> 9.95 µM	> 9.95 µM	–	–	–	–
COc1ccc(N(C)C(=O)[C@H](Cc2ccccc2)NC(=O)c2cccc(S(=O)(=O)N3CCCCC3)c2)cc1	4.85 µM	–	> 1.86	–	–	> 9.03 µM
COc1ccc(N(C)C(=O)[C@H](Cc2ccccc2)NC(=O)c2cccc(S(=O)(=O)N3CCc4ccccc43)c2)cc1	> 8.78 µM	> 8.78 µM	–	–	–	–
COc1ccc(N(C)C(=O)[C@H](Cc2ccccc2)NC(=O)C(=O)Nc2ccc3ncsc3c2)cc1	> 10.2 µM	> 10.2 µM	–	–	–	–
COc1ccc(N(C)C(=O)[C@H](Cc2ccccc2)NC(=O)C(=O)Nc2ccc(C#N)cc2)cc1	> 11 µM	> 11 µM	–	–	–	–
COc1ccc(N(C)C(=O)[C@H](Cc2ccccc2)NS(=O)(=O)CC(=O)n2ncc3ccccc32)cc1	> 9.87 µM	> 9.87 µM	–	–	–	–
COc1ccc(N(C)C(=O)[C@H](Cc2ccccc2)NS(=O)(=O)c2cccc(C(=O)N3CCOCC3)c2)cc1	> 9.3 µM	> 9.3 µM	–	–	–	–

Reference: ChEMBL document CHEMBL5053517, “Design, synthesis, and antiviral activity of phenylalanine derivatives as HIV-1 capsid inhibitors” (Bioorg Med Chem, 2021)
